Experimental data published in ChEMBL document CHEMBL1147356, “Structure and stereochemistry of pectinolides A-C, novel antimicrobial and cytotoxic 5,6-dihydro-alpha-pyrones from Hyptis pectinata” (1993).
In brackets after ≈: the same amount, converted by molar mass. Activity calls are given as the source filed them. The rule behind the calls is not given here.

Legend:
[1] = test system: Bacillus subtilis; test: Antibacterial activity against Bacillus subtilis ATCC 6633 at 1 mg/ml after 24 hrs at 37 degC by agar hole-plate diffusion assay; type: functional; details: ATCC 6633, 24 h, read-out: IZ
In short: (§1)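 Agar hole-plate diffusion. Agar plates (15 ml) seeded with 1 ml overnight broth culture (10⁶ bacteria/ml); 11 mm holes filled with 100 μl of pure compound at 1 mg/ml. Streptomycin sulfate (1 mg/ml) as positive control. Duplicate per organism, 24 h at 37°. Inhibition zone diameters measured.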

[2] = test system: Staphylococcus aureus; test: Antibacterial activity against Staphylococcus aureus ATCC 6538 at 1 mg/ml after 24 hrs at 37 degC by agar hole-plate diffusion assay; type: functional; details: ATCC 6538, 24 h, read-out: IZ; in short: as §1
[3] = test system: Escherichia coli; test: Antibacterial activity against Escherichia coli ATCC 8739 at < 100 ug/ml after 24 hrs at 37 degC by agar hole-plate diffusion assay; type: functional, organism-based
[4] = test system: Pseudomonas aeruginosa; test: Antibacterial activity against Pseudomonas aeruginosa ATCC 9027 at < 100 ug/ml after 24 hrs at 37 degC by agar hole-plate diffusion assay; type: functional, organism-based
[5] = test system: Candida albicans; test: Antifungal activity against Candida albicans ATCC 10231 at < 100 ug/ml after 24 hrs at 25 degC by agar hole-plate diffusion assay; type: functional, organism-based
[6] = test system: Bacillus subtilis; test: Antibacterial activity against Bacillus subtilis ATCC 6633 after overnight incubation at 37 degC by twofold serial dilution technique; type: functional
In short: (§2)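 Twofold broth dilution MIC. Sample at 1 mg/ml in MeOH-H2O (1:1), 0.5 ml added to 4.5 ml nutrient broth, then doubling dilutions from 100 to 0.2 μg/ml. Each tube inoculated to 10⁶ organisms/ml final. Duplicate per organism, with solvent and streptomycin control broths.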

[7] = test system: Staphylococcus aureus; test: Antibacterial activity against Staphylococcus aureus ATCC 6538 after overnight incubation at 37 degC by twofold serial dilution technique; type: functional; in short: as §2
[8] = test system: Escherichia coli; test: Antibacterial activity against Escherichia coli ATCC 8739 by agar diffusion technique; type: functional
[9] = test system: Pseudomonas aeruginosa; test: Antibacterial activity against Pseudomonas aeruginosa ATCC 9027 by agar diffusion technique; type: functional
[10] = test system: Candida albicans; test: Antifungal activity against Candida albicans ATCC 10231 by agar diffusion technique; type: functional
[11] = test system: Bacillus subtilis; test: Antibacterial activity against Bacillus subtilis ATCC 6633 at < 100 ug/ml after 24 hrs at 37 degC by agar hole-plate diffusion assay; type: functional, organism-based
[12] = Cytotoxicity against human BC1 cells after 72 hrs by sulforhodamine B assay; type: functional; details: BC1, 72 h, read-out: ED50 (the source's name)
In short: (§3)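 Log-phase cells treated with five sample concentrations (20.0–0.032 μg/ml) in DMSO for 72 h at 37°, 5% CO₂, 100% humidity. Sulforhodamine B staining quantified cells per well; results given as ED50.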

[13] = test system: HT-1080; test: Cytotoxicity against human HT1080 cells after 48 hrs by sulforhodamine B assay; type: functional; details: HT-1080, 48 h, read-out: ED50 (the source's name)
In short: (§4)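 Log-phase cells exposed to five concentrations (20.0–0.032 μg/ml) of sample in DMSO for 48 h at 37°, 5% CO₂, 100% humidity. Cell quantity per well determined by sulforhodamine B staining; ED50 reported.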

[14] = Cytotoxicity against human LUC1 cells after 48 hrs by sulforhodamine B assay; type: functional; details: LUC1, 48 h, read-out: ED50 (the source's name); in short: as §4
[15] = test system: SK-MEL-2; test: Cytotoxicity against human SK-MEL-2 cells after 72 hrs by sulforhodamine B assay; type: functional; details: SK-MEL-2, 72 h, read-out: ED50 (the source's name); in short: as §3
[16] = test system: KB; test: Cytotoxicity against human KB cells after 72 hrs by sulforhodamine B assay; type: functional; details: read-out: ED50 (the source's name); in short: as §3
[17] = Cytotoxicity against vinblastine-resistant human KBV1 cells after 72 hrs by sulforhodamine B assay; type: functional; details: KB-V1, 72 h, read-out: ED50 (the source's name); in short: as §3
[18] = test system: P388; test: Cytotoxicity against mouse P388 cells after 48 hrs by sulforhodamine B assay; type: functional; details: P388, 48 h, read-out: ED50 (the source's name); in short: as §4
[19] = test system: A-431; test: Cytotoxicity against human A431 cells after 72 hrs by sulforhodamine B assay; type: functional; details: A-431, 72 h, read-out: ED50 (the source's name); in short: as §3
[20] = test system: LNCaP; test: Cytotoxicity against human LNCAP cells after 72 hrs by sulforhodamine B assay; type: functional; details: read-out: ED50 (the source's name); in short: as §3
[21] = test system: ZR-75-1; test: Cytotoxicity against human ZR-75-1 cells after 72 hrs by sulforhodamine B assay; type: functional; details: ZR-75-1, 72 h, read-out: ED50 (the source's name); in short: as §3
[22] = test system: Staphylococcus aureus; test: Antibacterial activity against Staphylococcus aureus ATCC 6538 at < 100 ug/ml after 24 hrs at 37 degC by agar hole-plate diffusion assay; type: functional, organism-based
[23] = Cytotoxicity against human Col2 cells after 72 hrs by sulforhodamine B assay; details: Col2, 72 h, read-out: ED50 (the source's name)

Row | MIC [6] [µg/mL] | MIC [7] [µg/mL] | MIC [8] [µg/mL] | MIC [9] [µg/mL] | MIC [10] [µg/mL] | SMILES | zone of inhibition at 1000 µg/mL [1] [mm] | zone of inhibition at 1000 µg/mL [2] [mm] | Activity [3] | Activity [4] | Activity [5] | EC50 [12] [µg/mL] | EC50 [13] [µg/mL] | EC50 [14] [µg/mL] | EC50 [15] [µg/mL] | EC50 [16] [µg/mL] | EC50 [17] [µg/mL] | EC50 [18] [µg/mL] | EC50 [19] [µg/mL] | EC50 [20] [µg/mL] | EC50 [21] [µg/mL] | further results
1 | 50 (≈ 108 µM) | 75 (≈ 162 µM) | 300 (≈ 648 µM) | 300 (≈ 648 µM) | 200 (≈ 432 µM) | CCCC[C@H](OC(=O)CCl)[C@@H](OC(C)=O)[C@H](OC(C)=O)[C@@H]1OC(=O)C=C[C@@H]1OC(C)=O | 7 | 5 | inactive | inactive | inactive | – | – | – | – | – | – | – | – | – | – | –
2 | > 100 | > 100 | > 500 | > 500 | > 500 | CCCC[C@@H](/C=C\[C@@H]1OC(=O)C[C@@H](OC)[C@@H]1O)OC(C)=O | – | – | inactive | inactive | inactive | > 20 | > 20 | > 20 | > 20 | > 20 | > 20 | > 5 | > 20 | > 20 | > 20 | Activity [11]: inactive
3 | – | – | – | – | – | CC(=O)O[C@@H](C)[C@@H](/C=C/[C@@H]1O[C@@H]1[C@H]1CC=CC(=O)O1)OC(C)=O | – | – | – | – | – | 4.8 (≈ 14.8 µM) | 5.7 (≈ 17.6 µM) | 3.3 (≈ 10.2 µM) | 4.1 (≈ 12.6 µM) | 2.9 (≈ 8.94 µM) | 3.4 (≈ 10.5 µM) | 0.4 (≈ 1.23 µM) | 1.9 (≈ 5.86 µM) | 1.8 (≈ 5.55 µM) | 4.7 (≈ 14.5 µM) | Activity [11]: inactive; Activity [22]: inactive
4 | 50 (≈ 145 µM) | 75 (≈ 218 µM) | 300 (≈ 871 µM) | 300 (≈ 871 µM) | 200 (≈ 581 µM) | CCCC[C@H](OC(C)=O)[C@@H](O)[C@H](O)[C@@H]1OC(=O)C=C[C@@H]1OC(C)=O | 7 | 4 | inactive | inactive | inactive | 9.9 (≈ 28.7 µM) | 6.7 (≈ 19.5 µM) | 8.8 (≈ 25.6 µM) | 6 (≈ 17.4 µM) | 5.9 (≈ 17.1 µM) | > 20 | 0.5 (≈ 1.45 µM) | 4.5 (≈ 13.1 µM) | 4.5 (≈ 13.1 µM) | 6.2 (≈ 18 µM) | EC50 [23]: 5.1 µg/mL (≈ 14.8 µM)
5 | 50 (≈ 117 µM) | 100 (≈ 233 µM) | 300 (≈ 700 µM) | 200 (≈ 467 µM) | 500 (≈ 1170 µM) | CCCC[C@H](OC(C)=O)[C@@H](OC(C)=O)[C@H](OC(C)=O)[C@@H]1OC(=O)C=C[C@@H]1OC(C)=O | 5 | 4 | inactive | inactive | inactive | 7 (≈ 16.3 µM) | 8.4 (≈ 19.6 µM) | 7.6 (≈ 17.7 µM) | 4.5 (≈ 10.5 µM) | 4.4 (≈ 10.3 µM) | 6.3 (≈ 14.7 µM) | 0.4 (≈ 0.934 µM) | 2.6 (≈ 6.07 µM) | 1.9 (≈ 4.43 µM) | 7.8 (≈ 18.2 µM) | –
6 | – | – | – | – | – | CCCC[C@H](OC(C)=O)[C@@H](OC(C)=O)[C@H](OC(C)=O)[C@H]1CC=CC(=O)O1 [BORONOLIDE] | – | – | – | – | – | 2.8 (≈ 7.56 µM) | 4.5 (≈ 12.1 µM) | 3.9 (≈ 10.5 µM) | 3.3 (≈ 8.91 µM) | 4 (≈ 10.8 µM) | 8.6 (≈ 23.2 µM) | 1 (≈ 2.7 µM) | 6.5 (≈ 17.5 µM) | 3.2 (≈ 8.64 µM) | 8.7 (≈ 23.5 µM) | Activity [11]: inactive; Activity [22]: inactive
